Here are results for four compounds from ChEMBL document CHEMBL1914430, “Synthesis of some new 1,3,5-trisubstituted pyrazolines bearing benzene sulfonamide as anticancer and anti-inflammatory agents” (Bioorg Med Chem Lett, 2011).

Holding throughout (assay type): functional
One assay concerns MOLT-4. The assay is described as follows: Anticancer activity against human MOLT4 cells after 48 hrs. To be noted: MOLT-4, 48 h. Put shortly:
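NCI 60-line panel protocol with a 48 h incubation. Per line: GI50 = concentration giving 50% decrease in net cell growth; TGI = total growth inhibition; LC50 = net 50% loss of initial cells. When the level was not reached or was exceeded, the value is given as greater or less than the highest or lowest concentration tested.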

The test system of the next assay is T47D. The assay is described as follows: Anticancer activity against human T47D cells after 48 hrs. To be noted: for CC50: read-out: LC50 (the source's name). Put shortly:
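NCI ~60 human tumour cell line panel with a 48 h incubation. GI50 is the concentration giving a 50% fall in net growth, TGI gives total growth inhibition, and LC50 gives a net 50% loss of initial cells. An effect not reached or exceeded is reported as greater or less than the highest or lowest concentration tested.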

The test system of another assay is COLO 205. The experiment in a line: Anticancer activity against human COLO205 cells after 48 hrs. To be noted: COLO 205, 48 h. The gist of the method:
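NCI Drug Evaluation Branch 60-cell-line screen across leukemia, melanoma, lung, colon, CNS, ovarian, renal, prostate and breast panels. The incubation period is 48 h. Parameters are derived from dose–response data: GI50 is the concentration giving 50% decrease in net growth, TGI is total growth inhibition, and LC50 is net 50% loss of initial cells. Values beyond the tested range are reported as greater or less than the maximum or minimum concentration.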

`Cc1cc(O)c(C2=NN(c3ccc(S(N)(=O)=O)cc3)C(/C=C/c3ccccc3)C2)cc1Cl` (stereo unspecified): in the assay on MOLT-4, halving of growth (GI50) required 17.7 µM; the LC50 (as a rule, the concentration lethal to half of the exposed cells or organisms) was > 100 µM; the TGI (commonly the concentration at which net growth stops) was found to be 73.7 µM. Besides, in the assay with T47D, the GI50 (usually the concentration that inhibits growth by half) was 3.38 µM, the TGI is 14.7 µM and the CC50 was found to be 44.5 µM. Besides, in the assay on COLO 205, halving of growth (GI50) required 10.4 µM, the LC50 (concentration giving net 50% loss of initial cells) turned out to be 47 µM and total growth inhibition (TGI) required 22.1 µM.

Consider `COc1ccc(C2CC(c3cc(Cl)c(C)cc3O)=NN2c2ccc(S(N)(=O)=O)cc2)cc1OC` (stereo unspecified), for which, in the assay on MOLT-4, growth was halved (GI50) at 5.29 µM, the LC50 is > 100 µM and the TGI was > 100 µM. For the same compound, in the assay with T47D, growth was halved (GI50) at 3.1 µM, net growth stopped (TGI) at 13.3 µM and the CC50 was > 100 µM. Besides, in the assay on COLO 205, it took 1.93 µM to inhibit growth by half (GI50), the LC50 (concentration giving net 50% loss of initial cells) was 6.02 µM and total growth inhibition (TGI) required 3.41 µM.

For `Cc1cc(O)c(C2=NN(c3ccc(S(N)(=O)=O)cc3)C(c3ccccc3O)C2)cc1Cl` (stereo unspecified), in the assay with MOLT-4, the GI50 amounted to 4.74 µM, the LC50 is > 100 µM and the TGI was 34.4 µM. For the same compound, in the assay with T47D, the GI50 is 3.18 µM, the TGI amounted to 14.6 µM and the CC50 turned out to be 64.9 µM. In the assay with COLO 205, this compound yielded a GI50 of 1.95 µM, an LC50 (concentration giving net 50% loss of initial cells) of 6.43 µM and a TGI of 3.54 µM.

Consider `Cc1cc(O)c(C2=NN(c3ccc(S(N)(=O)=O)cc3)C(c3ccccc3Cl)C2)cc1Cl` (stereo unspecified), for which, in the assay on MOLT-4, the GI50 turned out to be 4.04 µM, the LC50 is > 100 µM and the TGI is > 100 µM. Besides, in the assay on T47D, the GI50 came to 2.81 µM, the TGI was determined as 10.3 µM and the CC50 is 82.3 µM. In the assay with COLO 205, it took 1.81 µM to inhibit growth by half (GI50), the LC50 (concentration giving net 50% loss of initial cells) turned out to be 6.03 µM and the TGI turned out to be 3.31 µM.
